# Measurements taken from ChEMBL document CHEMBL4052819 (2017).
# Active and inactive are the calls of the source. The rule behind the calls is not given here. Non-standard residues stand in square brackets, D forms with d. Residues, ends and D or L forms follow the SMILES beside them. *: point of attachment. Decanoyl = CCCCCCCCCC(=O)*; Dab = NCC[C@H](N)C(=O)O
# Experiments:
# Format in all cases: functional
# Staphylococcus aureus [1] = assay: Antibiofilm activity against methicillin-resistant Staphylococcus aureus LAC established catheter-associated biofilm model at 20 times MIC after 72 hrs relative to control
# Pseudomonas aeruginosa [2] = assay: Bactericidal activity against Pseudomonas aeruginosa ATCC 27853 after 60 mins in presence of LPS
# Method in brief: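 P. aeruginosa at ~10^6 CFU/mL in TSB with E. coli O111:B4 LPS (final 10, 25, 50 or 100 μg/mL), then compound at final 16 μg/mL. Incubated 37 °C, 200 rpm, 60 min; survivors counted on TSA. Three independent experiments, one replicate each.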
# Staphylococcus aureus [3] = assay: Antibacterial activity against Staphylococcus aureus ATCC 29213 after 18 to 20 hrs by broth microdilution method
# Method in brief: (§1)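 Broth microdilution in tryptic soy broth: 2-fold dilutions mixed 1:1 with ~1.5 × 10^5 CFU/mL inoculum, final 0.5–32 μg/mL; 37 °C, 18–20 h. MIC taken as lowest concentration giving no visible growth. At least three independent experiments, one replicate each.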
# Staphylococcus aureus [4] = assay: Bactericidal activity against Staphylococcus aureus ATCC 29213; conditions: read-out: MBC99.9
# Method in brief: (§2)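 MBC from MIC plates at end point: 50 μL from each well with no visible growth plated on tryptic soy agar and counted. MBC taken as lowest concentration giving ≥99.9% fall in viable count relative to initial inoculum. Three independent experiments, one replicate each.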
# Pseudomonas aeruginosa [5] = assay: Bactericidal activity against Pseudomonas aeruginosa ATCC 27853; conditions: read-out: MBC99.9; method in brief: as §2
# Enterococcus faecium [6] = assay: Bactericidal activity against Enterococcus faecium ATCC 19434; conditions: read-out: MBC99.9; method in brief: as §2
# Escherichia coli [7] = assay: Antibacterial activity against Escherichia coli ATCC 25922 after 18 to 20 hrs in presence of 95% serum by broth microdilution method
# Method in brief: (§3)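 Same microdilution with human serum as medium: compound 2-fold diluted in 100% serum, mixed 1:1 with 90% serum holding ~1.5 × 10^5 CFU/mL, giving 95% serum and final 0.5–64 μg/mL. MIC read as no visible growth after incubation as for the broth test.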
# Escherichia coli [8] = assay: Bactericidal activity against Escherichia coli ATCC 25922; conditions: read-out: MBC99.9; method in brief: as §2
# Acinetobacter baumannii [9] = assay: Bactericidal activity against Acinetobacter baumannii ATCC 19606; conditions: ATCC 19606 = CIP 70.34 = JCM 6841, read-out: MBC99.9; method in brief: as §2
# Staphylococcus aureus [10] = assay: Antibacterial activity against methicillin-resistant Staphylococcus aureus LAC
# Staphylococcus aureus [11] = assay: Antibacterial activity against Staphylococcus aureus ATCC 29213 after 18 to 20 hrs in presence of 95% serum by broth microdilution method; method in brief: as §3
# Acinetobacter baumannii [12] = assay: Antibacterial activity against Acinetobacter baumannii ATCC 19606 after 18 to 20 hrs by broth microdilution method; conditions: ATCC 19606 = CIP 70.34 = JCM 6841
# Escherichia coli [13] = assay: Antibacterial activity against Escherichia coli ATCC 25922 after 18 to 20 hrs by broth microdilution method; method in brief: as §1
# Pseudomonas aeruginosa [14] = assay: Antibacterial activity against Pseudomonas aeruginosa ATCC 27853 after 18 to 20 hrs by broth microdilution method; method in brief: as §1
# Klebsiella pneumoniae [15] = assay: Bactericidal activity against Klebsiella pneumoniae ATCC 13883; conditions: read-out: MBC99.9; method in brief: as §2
# Staphylococcus aureus [16] = assay: Antibiofilm activity against methicillin-resistant Staphylococcus aureus LAC established catheter-associated biofilm model after 72 hrs
# Staphylococcus aureus [17] = assay: Antibacterial activity against methicillin-resistant Staphylococcus aureus ATCC 43300 after 18 to 20 hrs by broth microdilution method
# Method in brief: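 Broth microdilution in tryptic soy broth: 2-fold dilutions mixed 1:1 with ~1.5 × 10^5 CFU/mL bacterial suspension in TSB, final 0.5–32 μg/mL, 37 °C for 18–20 h. MIC = lowest concentration with no visible growth. At least three independent experiments, one replicate each.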
# Staphylococcus aureus [18] = assay: Bactericidal activity against methicillin-resistant Staphylococcus aureus ATCC 43300; conditions: read-out: MBC99.9
# Method in brief: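 MBC taken at the end of the MIC test: 50 μL from each well without visible growth plated on tryptic soy agar. MBC = lowest concentration giving ≥99.9% reduction in viable cells relative to the initial inoculum. Three independent experiments, one replicate each.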
# Klebsiella pneumoniae [19] = assay: Antibacterial activity against Klebsiella pneumoniae ATCC 13883 after 18 to 20 hrs by broth microdilution method
# Enterococcus faecium [20] = assay: Antibacterial activity against Enterococcus faecium ATCC 19434 after 18 to 20 hrs by broth microdilution method; method in brief: as §1
Compound,Activity (Staphylococcus aureus [1]),Activity (Pseudomonas aeruginosa [2]),MIC (Staphylococcus aureus [3]),MBC (Staphylococcus aureus [4]),MBC (Pseudomonas aeruginosa [5]),MBC (Enterococcus faecium [6]),MIC (Escherichia coli [7]),MBC (Escherichia coli [8]),MBC (Acinetobacter baumannii [9]),Activity (Staphylococcus aureus [10]),MIC (Staphylococcus aureus [11]),MIC (Acinetobacter baumannii [12]),MIC (Escherichia coli [13]),MIC (Pseudomonas aeruginosa [14]),MBC (Klebsiella pneumoniae [15]),Activity (Staphylococcus aureus [16]),MIC (Staphylococcus aureus [17]),MBC (Staphylococcus aureus [18]),MIC (Klebsiella pneumoniae [19]),MIC (Enterococcus faecium [20])
CCO/N=C(\C(=O)N[C@@H]1C(=O)N2C(C(=O)[O-])=C(Sc3nc(-c4cc[n+](C)cc4)cs3)CS[C@H]12)c1nsc(NP(=O)(O)O)n1,inactive,–,–,–,–,–,–,–,–,–,–,–,–,–,–,–,–,–,–,–
CCCCCCCCCC(=O)N[C@@H](CCN)C(=O)N[C@H](C(=O)N[C@@H](CCN)C(=O)N[C@H](Cc1ccccc1)C(=O)N[C@@H](CC(C)C)C(=O)N[C@@H](CCN)C(=O)N[C@@H](C(=O)N[C@@H](CC(C)C)C(=O)N[C@@H](CO)C(N)=O)C(C)C)[C@@H](C)CC (Decanoyl-[Dab]I[Dab][dF]L[Dab][dV]LS-NH2),–,inactive,2 to 4 µg/mL,4 to 8 µg/mL,2 to 4 µg/mL,2 to 4 µg/mL,32 µg/mL,8 µg/mL,0.5 to 2 µg/mL,Active,16 µg/mL,0.5 to 2 µg/mL,2 to 8 µg/mL,1 to 2 µg/mL,4 to 8 µg/mL,inactive,2 to 4 µg/mL,2 to 4 µg/mL,2 to 4 µg/mL,2 µg/mL
